Our source for the IC50 values is ChEMBL document CHEMBL1153591, “Exploring bis-(indolyl)methane moiety as an alternative and innovative CAP group in the design of histone deacetylase (HDAC) inhibitors” (Bioorg Med Chem Lett, 2009).

For orientation: IC50 means the concentration at which inhibition is half-maximal.

Test [1] has as its target Histone deacetylase 2 (Homo sapiens, UniProt Q92769). Nature of the test: Inhibition of human HDAC2 by fluorimetry. The gist of the method:
(§1)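 Each purified single HDAC isoform incubated with fluorogenic substrate, a p53 fragment (residues […], Arg-His-Lys-Lys(Ac)) carrying an ε-acetylated lysine; deacetylation releases fluorophore, read by fluorimeter. Compounds tested as 10 doses, 1:3 serial dilution starting from 50 µM solution. IC50 from dose-response inhibition curves; trichostatin A as reference compound.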

The target in test [2] is T1, Polyamine deacetylase HDAC10 (Homo sapiens, UniProt Q969S8).
T1 sequence (Q969S8 whole entry): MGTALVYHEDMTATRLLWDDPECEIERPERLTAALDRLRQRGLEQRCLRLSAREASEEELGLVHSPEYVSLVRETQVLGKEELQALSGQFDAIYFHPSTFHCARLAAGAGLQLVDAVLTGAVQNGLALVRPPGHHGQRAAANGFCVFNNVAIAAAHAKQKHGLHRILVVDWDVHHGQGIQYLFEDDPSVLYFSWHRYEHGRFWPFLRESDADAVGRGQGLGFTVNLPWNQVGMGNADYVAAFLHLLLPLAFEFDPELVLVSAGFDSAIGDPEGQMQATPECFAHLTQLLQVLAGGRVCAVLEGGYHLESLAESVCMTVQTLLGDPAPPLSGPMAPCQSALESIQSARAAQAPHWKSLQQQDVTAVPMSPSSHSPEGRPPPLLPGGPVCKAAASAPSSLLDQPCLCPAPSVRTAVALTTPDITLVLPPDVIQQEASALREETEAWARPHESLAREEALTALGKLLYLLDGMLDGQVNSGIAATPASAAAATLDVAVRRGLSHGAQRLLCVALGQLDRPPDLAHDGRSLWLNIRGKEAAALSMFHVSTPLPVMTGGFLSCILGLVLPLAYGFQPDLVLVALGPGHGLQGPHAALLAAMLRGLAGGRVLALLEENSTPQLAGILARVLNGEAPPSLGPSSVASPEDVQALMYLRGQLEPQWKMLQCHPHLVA
Nature of the test: Inhibition of human HDAC10 by fluorimetry. The procedure, abridged:
as §1

The target in test [3] is Histone deacetylase 9 (Homo sapiens, UniProt Q9UKV0). The test can be described thus: Inhibition of human HDAC9 by fluorimetry. The gist of the method: as §1
Chain of Histone deacetylase 9 (Q9UKV0 whole entry): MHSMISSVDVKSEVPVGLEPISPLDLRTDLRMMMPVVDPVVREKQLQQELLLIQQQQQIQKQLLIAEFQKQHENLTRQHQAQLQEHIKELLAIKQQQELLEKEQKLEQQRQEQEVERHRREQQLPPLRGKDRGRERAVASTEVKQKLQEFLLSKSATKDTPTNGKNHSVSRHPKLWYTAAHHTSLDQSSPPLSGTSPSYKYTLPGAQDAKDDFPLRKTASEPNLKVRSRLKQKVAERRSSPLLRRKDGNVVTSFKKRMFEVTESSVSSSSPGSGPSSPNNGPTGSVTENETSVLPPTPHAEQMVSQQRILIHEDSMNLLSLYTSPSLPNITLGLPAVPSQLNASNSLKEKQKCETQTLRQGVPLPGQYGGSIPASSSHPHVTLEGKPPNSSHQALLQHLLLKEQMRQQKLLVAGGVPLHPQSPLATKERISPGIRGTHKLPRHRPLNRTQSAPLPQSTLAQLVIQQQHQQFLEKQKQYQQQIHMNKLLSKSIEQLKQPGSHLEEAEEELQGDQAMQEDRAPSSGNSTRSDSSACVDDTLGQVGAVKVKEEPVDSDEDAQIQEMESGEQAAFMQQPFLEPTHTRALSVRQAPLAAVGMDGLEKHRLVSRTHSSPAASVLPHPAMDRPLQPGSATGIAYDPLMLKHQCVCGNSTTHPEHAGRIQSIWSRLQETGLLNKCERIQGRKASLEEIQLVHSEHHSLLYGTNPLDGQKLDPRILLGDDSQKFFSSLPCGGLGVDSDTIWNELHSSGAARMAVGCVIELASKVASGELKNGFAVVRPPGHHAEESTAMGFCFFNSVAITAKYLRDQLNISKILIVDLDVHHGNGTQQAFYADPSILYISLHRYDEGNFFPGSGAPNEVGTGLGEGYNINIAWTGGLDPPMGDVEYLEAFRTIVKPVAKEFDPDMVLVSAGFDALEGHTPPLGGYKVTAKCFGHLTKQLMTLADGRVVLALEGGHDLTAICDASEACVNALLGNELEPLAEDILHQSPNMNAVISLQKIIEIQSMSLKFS
Test [4] deals with HCT-116. The test can be described thus: Cytotoxicity against human HCT116 cells after 24 hrs by sulforhodamine B assay. The settings on record: HCT-116, 24 h. In kind it is functional, cell-based. In general terms: Sulforhodamine B stains cellular protein and so reports cell mass.
The target of test [5] is T2, Protein deacetylase HDAC6 (Homo sapiens, UniProt Q9UBN7).
T2 sequence (Q9UBN7 whole entry): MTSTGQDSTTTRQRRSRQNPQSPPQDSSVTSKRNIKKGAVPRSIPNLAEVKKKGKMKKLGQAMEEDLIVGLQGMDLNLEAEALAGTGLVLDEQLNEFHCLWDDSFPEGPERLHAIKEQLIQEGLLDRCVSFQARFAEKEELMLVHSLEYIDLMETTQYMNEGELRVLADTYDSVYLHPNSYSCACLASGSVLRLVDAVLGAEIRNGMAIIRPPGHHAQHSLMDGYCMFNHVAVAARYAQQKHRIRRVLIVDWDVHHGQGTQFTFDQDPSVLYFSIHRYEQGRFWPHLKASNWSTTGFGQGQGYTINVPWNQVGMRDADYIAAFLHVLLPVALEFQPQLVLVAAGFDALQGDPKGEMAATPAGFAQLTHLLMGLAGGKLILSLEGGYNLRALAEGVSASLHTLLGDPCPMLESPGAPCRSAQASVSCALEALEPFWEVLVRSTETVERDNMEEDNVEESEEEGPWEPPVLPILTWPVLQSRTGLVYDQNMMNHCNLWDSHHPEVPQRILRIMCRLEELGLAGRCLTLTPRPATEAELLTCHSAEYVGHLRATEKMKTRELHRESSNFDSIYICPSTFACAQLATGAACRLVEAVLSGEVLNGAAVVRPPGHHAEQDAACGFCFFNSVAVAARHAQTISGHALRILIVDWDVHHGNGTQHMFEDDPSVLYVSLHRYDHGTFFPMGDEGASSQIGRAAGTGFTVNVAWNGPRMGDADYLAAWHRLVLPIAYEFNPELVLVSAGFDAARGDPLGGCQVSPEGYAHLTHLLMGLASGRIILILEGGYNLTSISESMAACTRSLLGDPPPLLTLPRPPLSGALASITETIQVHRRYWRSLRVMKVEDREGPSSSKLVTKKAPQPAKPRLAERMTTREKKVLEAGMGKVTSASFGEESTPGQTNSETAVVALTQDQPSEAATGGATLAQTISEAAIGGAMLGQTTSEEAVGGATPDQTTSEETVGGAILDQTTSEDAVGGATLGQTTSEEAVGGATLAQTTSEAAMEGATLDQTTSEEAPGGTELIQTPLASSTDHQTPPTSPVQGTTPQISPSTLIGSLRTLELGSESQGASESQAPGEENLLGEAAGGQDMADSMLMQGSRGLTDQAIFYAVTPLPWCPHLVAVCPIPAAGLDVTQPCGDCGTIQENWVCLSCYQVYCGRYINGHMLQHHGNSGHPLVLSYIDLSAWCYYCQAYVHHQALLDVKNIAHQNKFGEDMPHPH
The test can be described thus: Inhibition of human HDAC6 by fluorimetry. The gist of the method:
as §1

Test [6] deals with T3, Histone deacetylase 11 (Homo sapiens, UniProt Q96DB2).
T3 sequence (Q96DB2 whole entry): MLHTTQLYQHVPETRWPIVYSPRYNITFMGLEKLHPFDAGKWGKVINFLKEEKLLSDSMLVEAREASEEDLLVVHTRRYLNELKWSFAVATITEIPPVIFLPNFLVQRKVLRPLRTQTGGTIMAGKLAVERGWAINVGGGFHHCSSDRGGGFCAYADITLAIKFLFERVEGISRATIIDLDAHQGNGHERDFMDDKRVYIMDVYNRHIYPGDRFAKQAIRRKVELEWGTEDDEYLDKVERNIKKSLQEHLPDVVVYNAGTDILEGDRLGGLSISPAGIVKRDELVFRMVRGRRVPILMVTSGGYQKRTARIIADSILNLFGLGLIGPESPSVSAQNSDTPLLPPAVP
The test can be described thus: Inhibition of human HDAC11 by fluorimetry. The gist of the method:
as §1

For test [7], the target named is Histone deacetylase 4 (Homo sapiens, UniProt P56524). The test can be described thus: Inhibition of human HDAC4 by fluorimetry. The procedure, abridged: as §1
Chain of Histone deacetylase 4 (P56524 whole entry): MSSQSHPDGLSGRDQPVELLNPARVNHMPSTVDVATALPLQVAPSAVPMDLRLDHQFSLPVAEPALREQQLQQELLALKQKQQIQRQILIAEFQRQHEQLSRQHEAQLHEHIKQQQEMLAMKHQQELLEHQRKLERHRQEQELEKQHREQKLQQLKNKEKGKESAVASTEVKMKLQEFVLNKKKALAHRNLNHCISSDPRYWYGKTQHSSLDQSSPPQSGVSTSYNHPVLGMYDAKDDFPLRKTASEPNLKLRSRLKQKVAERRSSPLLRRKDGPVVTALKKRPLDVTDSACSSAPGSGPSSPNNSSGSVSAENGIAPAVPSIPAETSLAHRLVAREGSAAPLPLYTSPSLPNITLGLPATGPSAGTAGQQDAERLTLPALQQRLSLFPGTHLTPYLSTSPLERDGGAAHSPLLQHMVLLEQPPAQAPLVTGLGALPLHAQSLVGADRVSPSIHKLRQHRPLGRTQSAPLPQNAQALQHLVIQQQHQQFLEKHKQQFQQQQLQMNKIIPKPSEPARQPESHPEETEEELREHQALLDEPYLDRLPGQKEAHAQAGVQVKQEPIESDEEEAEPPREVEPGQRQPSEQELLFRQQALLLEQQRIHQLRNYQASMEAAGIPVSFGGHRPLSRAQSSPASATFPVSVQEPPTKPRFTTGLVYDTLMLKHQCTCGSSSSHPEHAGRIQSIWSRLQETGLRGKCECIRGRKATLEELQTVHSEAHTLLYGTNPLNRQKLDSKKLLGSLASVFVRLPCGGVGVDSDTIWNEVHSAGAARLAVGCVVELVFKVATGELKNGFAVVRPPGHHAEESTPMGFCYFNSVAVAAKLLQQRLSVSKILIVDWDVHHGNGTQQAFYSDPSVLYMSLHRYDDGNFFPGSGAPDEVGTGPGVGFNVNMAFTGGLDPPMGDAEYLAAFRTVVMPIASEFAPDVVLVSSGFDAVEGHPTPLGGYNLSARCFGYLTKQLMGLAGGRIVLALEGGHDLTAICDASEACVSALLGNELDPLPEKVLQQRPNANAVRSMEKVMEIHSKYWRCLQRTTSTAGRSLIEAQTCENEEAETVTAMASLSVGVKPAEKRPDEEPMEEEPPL
Test [8] addresses Histone deacetylase 3 (Homo sapiens, UniProt O15379). Nature of the test: Inhibition of human HDAC3 by fluorimetry. The procedure, abridged: as §1
The target in test [9] is Histone deacetylase 1 (Homo sapiens, UniProt Q13547). The test can be described thus: Inhibition of human HDAC1 by fluorimetry. The gist of the method:
as §1

Test [10] has as its target Histone deacetylase 5 (Homo sapiens, UniProt Q9UQL6). Nature of the test: Inhibition of human HDAC5 by fluorimetry. The procedure, abridged:
as §1

Chain of Histone deacetylase 1 (Q13547 whole entry): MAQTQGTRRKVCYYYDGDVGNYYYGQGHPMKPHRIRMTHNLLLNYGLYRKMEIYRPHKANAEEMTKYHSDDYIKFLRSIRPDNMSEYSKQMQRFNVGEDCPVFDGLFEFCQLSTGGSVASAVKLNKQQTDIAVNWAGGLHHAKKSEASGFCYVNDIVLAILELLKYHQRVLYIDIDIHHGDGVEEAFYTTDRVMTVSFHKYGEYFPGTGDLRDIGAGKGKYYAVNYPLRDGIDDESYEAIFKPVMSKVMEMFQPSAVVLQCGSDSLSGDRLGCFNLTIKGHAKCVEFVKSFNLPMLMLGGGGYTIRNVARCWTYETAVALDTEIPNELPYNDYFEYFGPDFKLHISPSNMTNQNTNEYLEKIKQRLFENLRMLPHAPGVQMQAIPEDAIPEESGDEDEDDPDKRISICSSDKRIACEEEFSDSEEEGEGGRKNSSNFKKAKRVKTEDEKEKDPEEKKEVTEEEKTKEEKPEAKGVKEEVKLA
Chain of Histone deacetylase 2 (Q92769 whole entry, the tested form may be a part, canonical isoform): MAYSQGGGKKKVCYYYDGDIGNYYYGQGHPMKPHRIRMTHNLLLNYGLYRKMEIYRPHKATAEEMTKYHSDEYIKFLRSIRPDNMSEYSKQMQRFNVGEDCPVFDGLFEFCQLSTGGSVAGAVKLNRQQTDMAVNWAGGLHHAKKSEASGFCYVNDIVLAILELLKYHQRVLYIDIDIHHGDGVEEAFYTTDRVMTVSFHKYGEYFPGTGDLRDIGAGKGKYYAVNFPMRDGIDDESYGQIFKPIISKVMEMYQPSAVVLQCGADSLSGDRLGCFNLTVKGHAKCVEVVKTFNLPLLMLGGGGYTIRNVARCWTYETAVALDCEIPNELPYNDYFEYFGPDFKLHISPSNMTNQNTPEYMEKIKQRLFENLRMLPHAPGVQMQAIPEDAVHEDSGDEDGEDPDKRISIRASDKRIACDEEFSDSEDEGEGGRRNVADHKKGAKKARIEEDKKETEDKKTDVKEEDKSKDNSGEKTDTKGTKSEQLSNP
Chain of Histone deacetylase 3 (O15379 whole entry): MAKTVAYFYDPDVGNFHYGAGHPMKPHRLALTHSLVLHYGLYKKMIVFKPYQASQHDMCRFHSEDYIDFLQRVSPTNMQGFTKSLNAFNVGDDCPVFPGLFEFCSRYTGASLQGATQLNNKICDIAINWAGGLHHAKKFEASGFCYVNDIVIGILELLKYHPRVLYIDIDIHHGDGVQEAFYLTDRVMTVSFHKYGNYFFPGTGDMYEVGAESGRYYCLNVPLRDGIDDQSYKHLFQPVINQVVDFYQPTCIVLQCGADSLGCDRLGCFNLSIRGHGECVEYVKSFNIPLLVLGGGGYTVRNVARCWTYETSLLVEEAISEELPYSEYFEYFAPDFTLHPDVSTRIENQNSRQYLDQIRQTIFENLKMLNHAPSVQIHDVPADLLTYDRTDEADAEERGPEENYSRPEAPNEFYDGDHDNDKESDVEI
Chain of Histone deacetylase 5 (Q9UQL6 whole entry): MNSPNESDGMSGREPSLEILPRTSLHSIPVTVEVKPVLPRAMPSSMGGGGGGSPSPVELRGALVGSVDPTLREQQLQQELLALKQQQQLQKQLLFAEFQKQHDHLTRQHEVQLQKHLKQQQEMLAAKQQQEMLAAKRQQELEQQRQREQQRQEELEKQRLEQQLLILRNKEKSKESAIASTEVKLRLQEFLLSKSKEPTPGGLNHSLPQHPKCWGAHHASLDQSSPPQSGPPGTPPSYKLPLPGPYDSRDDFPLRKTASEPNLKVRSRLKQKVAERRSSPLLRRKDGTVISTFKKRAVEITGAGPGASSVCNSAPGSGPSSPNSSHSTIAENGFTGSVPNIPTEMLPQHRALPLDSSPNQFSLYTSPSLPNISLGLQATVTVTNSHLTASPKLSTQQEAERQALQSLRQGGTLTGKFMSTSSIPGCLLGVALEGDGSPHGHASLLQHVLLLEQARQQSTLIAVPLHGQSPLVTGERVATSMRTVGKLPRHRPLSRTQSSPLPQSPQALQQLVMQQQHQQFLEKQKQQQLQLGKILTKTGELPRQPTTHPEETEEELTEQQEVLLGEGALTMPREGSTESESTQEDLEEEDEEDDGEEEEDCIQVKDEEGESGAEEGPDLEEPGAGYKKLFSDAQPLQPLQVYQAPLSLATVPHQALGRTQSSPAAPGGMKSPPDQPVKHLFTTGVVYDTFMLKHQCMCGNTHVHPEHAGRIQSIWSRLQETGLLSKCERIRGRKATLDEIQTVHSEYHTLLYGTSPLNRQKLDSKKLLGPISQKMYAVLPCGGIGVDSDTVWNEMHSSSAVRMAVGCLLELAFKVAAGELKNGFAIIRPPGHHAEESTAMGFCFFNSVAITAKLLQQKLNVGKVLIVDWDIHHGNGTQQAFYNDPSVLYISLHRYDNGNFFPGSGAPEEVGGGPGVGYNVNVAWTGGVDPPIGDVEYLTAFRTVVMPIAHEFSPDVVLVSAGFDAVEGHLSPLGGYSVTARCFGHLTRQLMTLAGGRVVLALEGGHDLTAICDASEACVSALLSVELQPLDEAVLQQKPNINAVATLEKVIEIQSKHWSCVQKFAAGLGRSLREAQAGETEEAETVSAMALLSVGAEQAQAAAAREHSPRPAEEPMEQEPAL

In the case of `O=C(/C=C/c1ccc(C(c2c[nH]c3ccccc23)c2c[nH]c3ccccc23)cc1)NO`, the IC50 in test [1] amounted to 3.9 µM; in test [2] it was 4.7 µM; in [3] it was 3.3 µM; in test [4] it was 2.6 µM; in test [5], 4.9 µM; in test [6], 0.41 µM. Moreover, the IC50 in test [7] came out at 4.8 µM; in [8] it was 0.44 µM; in test [9] it was 4.8 µM; in test [10], 4.9 µM.
